The structures appear in SMILES notation. The source made the active and inactive calls. The calls are words filed in the database; no cut-off is given here.

In general, IC50 refers to the midpoint of a concentration-inhibition curve. A higher IC50 goes with lower potency.

Data set [1] concerns L1210. Kind of data set: Ratio of melphalan IC50 to compound IC50 for mouse L1210 cells after 48 to 72 hrs by Coulter counter cell counting.
Data set [2] concerns REH. Kind of data set: Induction of apoptosis in human REH cells assessed as DNA fragmentation at 0.5 uM after 48 hrs by agarose gel electrophoresis. In kind it is functional, cell-based. A digest of the protocol: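 REH cells given 0, 0.1, 0.5, 1 and 5 μM for 48 h, DMSO vehicle control. Cells lysed in Triton X-100/proteinase K buffer at 55 °C for 5 h, then RNase (50 μg/ml) 1 h at 37 °C. DNA precipitated with sodium acetate/isopropanol and run on 2% agarose at 50 V for 3 h.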

For data set [3], the system named is REH. The experiment in a line: Induction of apoptosis in human REH cells assessed as ROS production at 1 uM after 30 mins using H2DCFDA by flow cytometry (reference value: 0.11%). Format: functional. A general note: Flow cytometry measures light scatter and fluorescence of single cells or particles in a stream.
For data set [4], the system named is REH. The experiment in a line: Induction of apoptosis in human REH cells assessed as late apoptotic cells at 1 uM after 48 hrs using propidium iodide/annexin-V by flow cytometry (reference value: 8.7 %). Format: functional. An outline of the steps:
(§1)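 REH cells given 1 μM compound for 48 h alongside DMSO controls. Harvested, washed in PBS, resuspended in binding buffer (10 mM HEPES pH 7.4, 144 mM NaCl, 25 mM CaCl₂).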

Data set [5] deals with REH. Kind of data set: Induction of apoptosis in human REH cells assessed as loss of mitochodrial membrane potential at 0.5 to 1 uM after 48 hrs using JC-1 staining by flow cytometry. Format: functional, cell-based. An outline of the steps:
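REH cells exposed to 0.5 or 1 μM compound for 48 h, then incubated with 0.5 μM JC-1 for 20 min at 37 °C, washed and read by flow cytometry. Green-to-red fluorescence ratio reported. 2,4-DNP as positive control, DMSO-treated cells as controls. Two independent experiments.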

Data set [6] deals with REH. Kind of data set: Induction of apoptosis in human REH cells assessed as ROS production at 1 uM after 60 mins using H2DCFDA by flow cytometry (reference value: 0.11%). In kind it is functional.
Data set [7] relates to HeLa. Kind of data set: Cytotoxicity against human HeLa cells after 72 hrs by Coulter counting method. In kind it is functional, cell-based. An outline of the steps:
(§2)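 (5–7.5) × 10⁴ tumour cells per well with test compound. Proliferation ran 48 h for L1210 and 72 h for CEM and HeLa, at 37 °C in humidified CO₂. Cells counted in a Coulter counter. IC50 taken as the concentration that inhibited cell proliferation by 50%.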

Data set [8] has as its system REH. Kind of data set: Induction of apoptosis in human REH cells assessed as ROS production at 1 uM after 5 mins using H2DCFDA by flow cytometry (reference value: 0.11%). Format: functional.
Data set [9] concerns REH. The experiment in a line: Induction of apoptosis in human REH cells assessed as ROS production at 1 uM after 5 to 60 mins using H2DCFDA by flow cytometry (reference value: 0.11%). Format: functional.
The test system of data set [10] is REH. Kind of data set: Effect on cell cycle progression in human REH cells at 0.1 to 1 uM after 48 hrs using propidium iodide by flow cytometry. In kind it is functional, cell-based. An outline of the steps: (§3)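 REH cells (0.5 × 10⁵ cells/ml) precultured 24 h, then exposed to 0, 0.1, 0.5 or 1 μM compound for 48 h. Harvested, fixed in 70% chilled ethanol, stained with propidium iodide, analysed by flow cytometry, at least 10,000 cells per sample. Phase distribution from histograms, two independent experiments.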

Data set [11] deals with REH. The experiment in a line: Induction of apoptosis in human REH cells assessed as ROS production at 1 uM after 15 mins using H2DCFDA by flow cytometry (reference value: 0.11%). In kind it is functional.
The subject of data set [12] is REH. The experiment in a line: Cytotoxicity against human REH cells after 48 to 72 hrs. In kind it is functional, cell-based. An outline of the steps: (§4)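 REH and K562 cells at 0.5 × 10⁵ cells/ml, given 0–10 μM compound, with a DMSO vehicle control. Read at 48 and 72 h by trypan blue dye exclusion (cells precultured 24 h before dosing) and by MTT. Three independent experiments, MTT in duplicate.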

Data set [13] concerns REH. Kind of data set: Cell cycle arrest in human REH cells assessed as accumulation at sub-G1 phase at 0.1 to 1 uM after 48 hrs using propidium iodide by flow cytometry. Format: functional, cell-based. A digest of the protocol: as §3
Data set [14] deals with REH. Kind of data set: Cytotoxicity against human REH cells at 0.5 uM after 48 hrs using ethidium bromide staining by live-dead assay relative to 293T cells. Format: functional. A digest of the protocol:
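REH and 293T cells seeded at 1 × 10^5/ml, exposed to 0.5 μM compound for 48 h; DMSO vehicle control. Harvested cells stained with ethidium bromide (5 μg/ml), which enters membrane-compromised dead cells, and dead fraction quantified by flow cytometry. REH cultured in RPMI1640, 293T in DMEM, both with 10% FBS, penicillin/streptomycin, 37 °C, 5% CO2.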

Data set [15] is described as follows: Ratio of melphalan IC50 to compound IC50 for human CEM cells after 48 to 72 hrs by Coulter counter cell counting. The note with it: CCRF-CEM (CEM) cells.
The subject of data set [16] is L1210. Kind of data set: Cytotoxicity against mouse L1210 cells after 48 hrs by Coulter counting method. In kind it is functional, cell-based. The note with it: L1210, 48 h. A digest of the protocol: as §2
Data set [17] has as its system HeLa. Kind of data set: Ratio of melphalan IC50 to compound IC50 for human HeLa cells after 48 to 72 hrs by Coulter counter cell counting.
The next data set deals with K562. The experiment in a line: Cytotoxicity against human K562 cells after 48 to 72 hrs. Format: functional, cell-based. A digest of the protocol: as §4
Data set [18] deals with REH. Kind of data set: Cell cycle arrest in human REH cells at 0.1 to 1 uM after 48 hrs using propidium iodide by flow cytometry. Format: functional, cell-based. An outline of the steps:
as §3

The subject of data set [19] is REH. The experiment in a line: Induction of apoptosis in human REH cells assessed as viable cells at 1 uM after 48 hrs using propidium iodide/annexin-V by flow cytometry (reference value: 72.6 %). As to conditions: read-out: Activity. In kind it is functional. An outline of the steps:
as §1

Data set [20] concerns REH. Kind of data set: Induction of apoptosis in human REH cells assessed as necrotic cells at 1 uM after 48 hrs using propidium iodide/annexin-V by flow cytometry (reference value: 2.5 %). In kind it is functional. An outline of the steps:
as §1

The subject of data set [21] is REH. The experiment in a line: Induction of apoptosis in human REH cells assessed as early apoptotic cells at 1 uM after 48 hrs using propidium iodide/annexin-V by flow cytometry (reference value: 16.2 %). In kind it is functional. An outline of the steps:
as §1

For another data set, the system named is CCRF-CEM. The experiment in a line: Cytotoxicity against human CEM cells after 72 hrs by Coulter counting method. In kind it is cell-based. A digest of the protocol: as §2

Consider `O=Cc1c(-c2cc3ccccc3oc2=O)nc2sc(Cc3ccc(Cl)cc3)nn12`, for which the “Ratio IC50” value in the data set on L1210 [1] and with HeLa [17] was 3 each time. Further, the result with REH [2], in the data set with REH [5] and in the data set on REH [13] was Active. Moreover, the Activity in the data set with REH [3] came to 0.13%; in the data set on REH [4], 14.6%; with REH [6], 0.16%; in the data set with REH [8] it was 0.16%; with REH [9], 36.99%; with REH [11], 0.12%. Moreover, the Activity with REH [20] is 9.1%; in the data set with REH [21] it was 21.5%. In addition, the IC50 is 900 nM in the data set with HeLa [7]; 670 nM with REH [12]; 890 nM in the data set with L1210 [16]; 900 nM in the data set with K562; 750 nM in the data set on CCRF-CEM. The outcome in the data set with REH [10] and in the data set on REH [18] was inactive. Moreover, the “fold change (FC)” value with REH [14] is given as 6. The selectivity ratio in [15] amounted to 3. In the data set on REH [19], the viability at 1 µM was 54.8%.

These data come from ChEMBL document CHEMBL3351601, “2-(4-Chlorobenzyl)-6-arylimidazo[2,1-b][1,3,4]thiadiazoles: synthesis, cytotoxic activity and mechanism of action” (Eur J Med Chem, 2014).
